Assay outcomes deposited in PubChem by several laboratories.
Shown are actives, neighbours in structure and some others; about 5.4% of the full set was active somewhere.
SKKanGAS inh: SKKanGAS growth inhibition. S. pyogenes SKKanGAS, kanamycin growth, BacTiter-Glo, 6 h. inhibition, % at 7.5 µM. 1.3% of 300,000 active. AID 1662;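 active means mean replicate score, as percent of positive control median, at least 50; inconclusive means mean below 50 but one replicate at or above 50; inactive means mean and every replicate below 50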;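 further: strain carries kanamycin resistance gene driven by streptokinase promoter and grows in 40 µg/ml kanamycin; loss of luminescence reflects streptokinase promoter inhibition or plain growth inhibition; 0% = median of DMSO wells and 100% = positive control at its reference dose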
CSC inhib: cancer stem cell inhibition. 1.1% of 300,000 active. inhibition, % at 7.5 µM. cancer stem cell-like cells viability, luminescence. AID 2717; in the data active means inhibition above about 75%; inconclusive means no clear call, values can overlap the other calls; tested in HMLE shEcad cells
T cruzi repl: blocks replication of Trypanosoma cruzi | 1.4% of 300,000 active | inhibition, % (no concentration beside the values) | T. cruzi beta-gal in NIH3T3, luminescence, 90 h;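 active means mean inhibition across valid replicates above about 55%, limit read from the data; inconclusive means mean below that limit but half or more replicates reach it; inactive means mean below it, under half of replicates reach it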;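 further: signal also drops with host cell toxicity which is not excluded here; 0% = plate median of DMSO wells and 100% = zero luminescence signal; higher percent means less beta-gal luminescence so fewer parasites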
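System – NIH/3T3 host cells with β-galactosidase reporter T. cruzi · Doses – single 50 nL compound addition per well in DMSO · Reagent – 5000 T. cruzi trypomastigotes/well · Medium – Low-serum DMEM with 2% FBS · Timing – ≥90 h infection period, 3 h prior cell attachment · Evaluation – parasite load inhibition, % · Technique – GalScreen luminescence, 60 min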
aSyn UTR inh: 5' untranslated region of α-synuclein, MLPCN primary screen; alpha-synuclein 5'UTR reporter, inhibitor activity; inhibition, % (tested at 7.5 µM); 0.82% of 300,000 active; in the data active means inhibition above about 60%; inconclusive means no clear call, values can overlap the other calls;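 further: H4 neuroglioblastoma cells stably carrying SNCA 5'UTR luciferase fusion; 0% = DMSO wells and 100% = positive control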
Mdm2 MdmX PPI: disrupts the human Mdm2-MdmX interaction; AID 485346; O15151+Q00987; 3% of 330,000 active; inhibition, % at 8 µM; SaOS-2 split-luciferase Mdm2/MdmX complementation, luminescence;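 active means inhibition of at least 50% at 8 µM in the primary screen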
Target sequence (O15151 whole entry, looked up): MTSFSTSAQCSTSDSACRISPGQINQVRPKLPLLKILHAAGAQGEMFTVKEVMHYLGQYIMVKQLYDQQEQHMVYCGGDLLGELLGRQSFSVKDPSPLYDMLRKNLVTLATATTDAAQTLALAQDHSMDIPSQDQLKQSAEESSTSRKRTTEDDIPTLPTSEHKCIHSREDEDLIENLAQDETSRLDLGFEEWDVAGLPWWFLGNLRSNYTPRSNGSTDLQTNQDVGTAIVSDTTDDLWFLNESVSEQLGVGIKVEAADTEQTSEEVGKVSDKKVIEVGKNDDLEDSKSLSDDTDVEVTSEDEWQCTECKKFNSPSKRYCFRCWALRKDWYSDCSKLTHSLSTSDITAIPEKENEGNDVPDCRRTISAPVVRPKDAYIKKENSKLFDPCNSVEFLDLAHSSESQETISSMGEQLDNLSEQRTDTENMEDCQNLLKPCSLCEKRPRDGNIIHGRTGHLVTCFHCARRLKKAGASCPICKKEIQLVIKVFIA
Target sequence (Q00987 whole entry, looked up): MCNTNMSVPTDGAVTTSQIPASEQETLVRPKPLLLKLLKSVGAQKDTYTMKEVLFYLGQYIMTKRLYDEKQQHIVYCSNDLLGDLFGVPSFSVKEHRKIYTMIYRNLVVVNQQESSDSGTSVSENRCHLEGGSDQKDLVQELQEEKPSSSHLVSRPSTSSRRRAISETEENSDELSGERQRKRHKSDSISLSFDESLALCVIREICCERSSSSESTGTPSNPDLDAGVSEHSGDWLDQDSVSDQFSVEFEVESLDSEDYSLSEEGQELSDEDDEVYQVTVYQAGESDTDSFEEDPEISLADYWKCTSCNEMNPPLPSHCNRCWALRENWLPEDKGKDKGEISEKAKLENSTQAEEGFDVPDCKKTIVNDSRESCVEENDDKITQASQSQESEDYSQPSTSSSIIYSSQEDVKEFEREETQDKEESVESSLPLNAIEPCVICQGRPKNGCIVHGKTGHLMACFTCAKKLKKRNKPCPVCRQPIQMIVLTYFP
Mdm2-MdmX conf: confirmation of human Mdm2/MdmX interaction inhibitors. inhibition, % at 8 µM. 55% of 10,000 active. shares compounds with Mdm2 MdmX PPI. Mdm2-MdmX binding, luminescent assay; in the data active means inhibition above about 40%
Full FLuc ctr: full-length luciferase inhibition in Mdm2/MdmX counter-screen. shares compounds with Mdm2 MdmX PPI. SaOS-2 full-length luciferase counterscreen, luminescence. inhibition, % at 8 µM. 77% of 6,200 active. AID 504607;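 active means mean inhibition at 8 µM reaching about 37%, which flags the compound as non-specific, limit read from the data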;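 further: p53-null SaOS-2 cells with luciferase driven by a doxycycline-inducible promoter; compound on cells about two nights before reading with doxycycline added after day one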
* hit, by the source's call; ? = inconclusive; · = no result shown; ! = a repeat was not active.

SMILES	SKKanGAS inh	CSC inhib	T cruzi repl	aSyn UTR inh	Mdm2 MdmX PPI	Mdm2-MdmX conf	Full FLuc ctr
Cc1nn2cc(-c3ncc(C(F)(F)F)cc3Cl)cnc2c1Br	-5.1	4.7	-26.4	24.8	-124.8	·	·
COc1cc2c(cc1OC)CN(C(=O)/C=C/c1ccccc1[N+](=O)[O-])CC2	2.0	-10.9	1.4	-52.4	60.6*	52.5*	86.3*
Cc1cc(C)n(-c2nc3nonc3nc2Nc2cccc(C)c2C)n1	-0.4	-10.8	8.0	2.7	51.0*	19.8	·
O=C(CSc1nnc(NC(=O)c2ccco2)s1)Nc1ccccc1Br	35.8	-1.7	-9.3	-12.1	-23.8	·	·
O=S1(=O)C=C(Sc2nnc(-c3ccccc3)o2)c2ccccc21	18.0	108.2*	63.2*	-117.5	80.1*	99.8*	50.4*
CC(=O)Nc1nnc(SCC(=O)NC2CCCC2)s1	1.6	-4.7	11.8	6.6	11.3	·	·
CCN(CC(=O)Nc1c(F)cccc1F)C(=O)C1CC(=O)N(CCc2ccc(OC)c(OC)c2)C1 (stereo unspecified)	·	·	·	·	-22.4	·	·
CC(=O)N1CCN(S(=O)(=O)c2cccc(C(=O)Nc3cc(C(F)(F)F)ccc3N3CCOCC3)c2)CC1	18.0	-3.6	2.5	17.8	16.3	·	·
Cc1cc(C(=O)CN2C(=O)c3ccccc3S2(=O)=O)c(C)n1CC1CCCO1 (stereo unspecified)	-4.7	-6.8	7.3	110.8*	53.7*	37.0	8.8
Cc1ccc2c(c1)c1ccc3c(c1n2C)C(=O)C=CC3=O	·	·	·	·	86.0*	71.2*	57.5*
CN(c1ncnc(N)c1[N+](=O)[O-])C1CCS(=O)(=O)C1 (stereo unspecified)	-15.2	-5.4	-24.3	2.9	51.1*	43.6*	39.6*
Cc1cccc(NC(=O)Nc2ccc(C#N)cc2)n1	-2.2	10.7	19.7	-11.5	78.5*	67.3*	77.8*
C[N+](C)(C)CCCNC(=O)c1ccc(/C=N/O)nc1	1.9	-7.8	-16.6	-0.1	-1.9	·	·
C=CCNc1nc(C(=O)OC(C)C(=O)c2ccc(C)cc2)cs1 (stereo unspecified)	·	3.7	·	·	4.6	·	·
COC(=O)CS(=O)(=O)c1nnc([C@H](Cc2ccccc2)NC(=O)OC(C)(C)C)o1	-2.2	91.3*	4.4	19.5	83.5*	56.2*	15.1
CCCCCCCCCCC[N+](C)(C)CC/C=C1/c2ccccc2Sc2ccc(Cl)cc21	89.9*	58.9	51.1	15.1	77.8*	68.6*	28.6
COc1ccc2ccccc2c1-c1sc(Nc2ccccc2)n[n+]1-c1ccc(F)cc1	-0.7	52.1	61.3*	2.8	75.8*	27.1	·
Cc1ccc2occ(/C=N/NC(=O)c3ccc(Cl)cc3)c(=O)c2c1	-2.8	-3.2	2.6	-3.7	37.3	·	·
COc1ccc(NC(=O)c2cccc(N3C(=O)C4CCC(C)CC4C3=O)c2)c(OC)c1 (stereo unspecified)	-0.7	-7.1	0.2	-3.5	-2.4	·	·
O=C(C[n+]1cccc(O)c1)NCc1ccc(Cl)cc1	9.2	-10.1	-6.6	4.2	2.3	·	·
O=C(Nc1ccc(Cl)c(Cl)c1)Nc1cc(S(=O)(=O)N2CCOCC2)ccc1N1CCCC1	38.8	32.0	35.9	25.5	53.2*	12.2	·
Nc1c2ccccc2nc2ccccc12	-0.1	63.0	69.2*!	89.4*	71.3*	71.0*	51.5*!
COC(=O)C(Cc1c[nH]c2ccccc12)NC(=O)c1cccs1 (stereo unspecified)	-9.2	-12.5	-22.6	14.4	-0.7	·	·
CC1CCCCC12NC(=O)N(CC(=O)N1CCN(S(=O)(=O)Cc3ccccc3)CC1)C2=O (stereo unspecified)	·	7.9	·	·	-9.8	·	·
CC1CCN(CCCNC(=O)c2ccc3c(Cl)c4c(nc3c2)CCCC4)CC1	-1.8	39.7	21.5	-41.2	79.0*	68.4*	30.3
SMILES	SKKanGAS inh	CSC inhib	T cruzi repl	aSyn UTR inh	Mdm2 MdmX PPI	Mdm2-MdmX conf	Full FLuc ctr
CCc1ccc(/C=N/NC(=O)c2cc(-c3cccc([N+](=O)[O-])c3)n[nH]2)cc1	-10.3	68.6	-38.6	7.2	62.3*	61.6*	70.5*
COc1ccc(-c2nc3n(c(=O)c2C#N)CCCS3)cc1	11.2	-14.4	-15.5	20.5	37.3	·	·
Cc1ccc(-n2c(-c3ccccc3)cc(/C=N/NC(=O)CC#N)c2-c2ccccc2)cc1	34.4	18.9	65.4*	-6.1	54.7*	19.6	·
CC(=O)N1c2ccc(S(=O)(=O)NCC3CCC(C(=O)NC4CCCCC4)CC3)cc2CC1C (stereo unspecified)	9.0	-10.6	23.5	-5.2	21.0	·	·
COc1cc2c(cc1NC(=O)CSc1ccccc1)oc1ccccc12	-14.4	17.3	-9.6	8.7	2.9	·	·
COc1cc(/C=C/C(=O)c2ccc(O)cc2)ccc1OCC#N	2.9	57.7	-6.1	-133.5	87.1*	78.0*	35.9
COc1ccc(C(=O)Oc2ccc(F)cc2C(=O)/C=C/c2ccc(OC)c(OC)c2)cc1	0.7	4.4	-12.8	-51.8	-23.4	·	·
CC(=O)NCCn1c(SCc2ccccc2C)nc2ccccc2c1=O	4.1	0.9	49.1	27.7	6.1	·	·
CCN(CCCNC(=O)COc1cc(=O)n(C)c2ccccc12)c1ccccc1	-1.3	-11.2	21.1	19.5	20.5	·	·
COc1ccc(-[n+]2c(C)cc(/C=C3\Sc4ccccc4N3C)cc2C)cc1	39.6	55.8	42.6	-3.5	83.0*	77.5*	16.4
COc1ccc(C(=O)O/N=C(\N)c2ccccc2)c(OC)c1	·	9.9	26.9	53.7	92.9*	77.2*	164.2*
Cc1cccc(-n2cnc3c(c2=O)c2nc4ccccc4nc2n3Cc2ccco2)c1	40.8	41.1	-14.0	14.1	54.3*	25.6	·
O=C(NNC(=O)c1ccccc1OCc1ccccc1)c1ccccc1O	35.3	-10.3	30.4	64.9*	64.1*	69.7*	34.8
O=C(COC(=O)CCNS(=O)(=O)c1ccccc1)NC(=O)c1ccccc1	0.1	-8.5	-6.8	-0.8	6.5	·	·
COc1ccccc1NC(=O)CCN1C(=O)/C(=C\c2cc(OC)c(OC)c(OC)c2)SC1=S	7.5	5.5	-12.8	-0.2	51.8*	-2.4	·
CCn1cc(C(=O)NC(C)C23CC4CC(CC(C4)C2)C3)cn1 (stereo unspecified)	-2.3	-3.2	12.6	19.8	16.4	·	·
O=S(=O)(Nc1nc2ccccc2nc1Nc1cccc(S(=O)(=O)N2CCCCC2)c1)c1ccccc1	64.1*	124.1*	-47.7	46.8	81.5*	78.7*	42.7*
COc1ccc2c(c1)c(=O)oc1c(C)c(OCC(=O)N3CCc4ccccc4C3)ccc12	14.0	6.3	-4.4	10.3	52.7*	13.2	·
Cc1c(CN2CCC(CO)(Cc3cccc(C(F)(F)F)c3)CC2)c2ccccc2n1C	4.6	·	56.2*	3.7	67.7*	42.4*	70.5*
